PMC10432884 (Clinical and Translational Science, 2023)
Read-outs that look alike come from different tables or passages of the source.

How the values were obtained:
[1] = dogs, preclinical experiments, cited from earlier work
[2] = monkeys, preclinical experiments, cited from earlier work
[3] = FI phase pharmacokinetics; format: in vivo, human
In short: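 Open-label, randomized two-period crossover in 14 healthy subjects. Each received a single 10 mg oral tablet fasted, or ~30 min after a high-fat meal (800–1000 kcal). Washout was 21 days. Plasma (K-EDTA) was sampled predose and 15 min–48 h postdose, plus days 7 and 14 (period 1) and days 5 and 9 (period 2), and assayed by validated LC-MS/MS (LLOQ 1.00 ng/mL). Cmax, AUCτ and AUCinf were compared by ANOVA (food, sequence, period fixed; subject-within-sequence random).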

[4] = system: healthy subjects; experiment: SAD phase blood pressure; format: in vivo, human; conditions: for Mean SBP, LSMs difference from placebo: over 48 h
[5] = system: healthy subjects; experiment: SAD phase CNS test battery; format: in vivo, human
[6] = system: healthy subjects; experiment: MAD phase blood pressure; format: in vivo, human
In short: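 Double-blind MAD phase: four cohorts of 10 healthy subjects, randomized 4:1 to oral tablet (2, 5, 10, 15 mg) or placebo q.d. for 14 days after ≥10 h fast. BP and pulse were recorded predose daily and at 1, 2, 4, 6, 12 h on days 1, 2 and 14. Orthostatic BP was taken 24 and 48 h after the last dose. ANCOVA (treatment, time, treatment×time; random subject; predose covariate) gave LSM differences versus placebo with 95% CI.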

[7] = system: rodents; conditions: treated rodents; cited from earlier work
[8] = system: healthy subjects; experiment: First-in-human trial, food-interaction; format: in vivo
In short: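 Safety covered all dosed subjects in the SAD, MAD and FI phases: AEs (MedDRA 21.1), concomitant medication, vital signs, ECGs, physical exams and safety labs. BP was taken after 5 min supine, then ≥1 min sitting and 1–3 min standing. Orthostasis was defined as an SBP fall ≥20 mmHg or DBP fall ≥10 mmHg within 3 min standing. TEAEs were summarized by treatment, organ class, severity and drug-relatedness.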

[9] = First-in-human trial, all phases: overall pharmacokinetics; format: in vivo
[10] = system: healthy subjects; experiment: MAD phase CNS test battery; format: in vivo, human
[11] = SAD phase pharmacokinetics; format: in vivo, human; conditions: for AUC(0-t) / Tmax / AUC(0-inf) / Cmax / half-life: human, plasma, oral; for AUC(0-t): AUClast; for AUC(0-inf): AUCinf; for Cmax: C max
In short: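 Single oral doses of 0.3–50 mg after ≥10 h fast. Plasma (K-EDTA) was sampled predose and […]; urine was collected for 48 h. Assay was validated LC-MS/MS (plasma LLOQ 1.00 ng/mL; below-LLOQ set to 0). AUClast, Cmax and Tmax were derived at all doses; AUCinf, clearance and t1/2 from 10 mg upward. Urinary excretion and renal clearance were also derived. Steady-state time was estimated from these SAD data.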

[12] = system: rodents; conditions: in vivo; cited from earlier work
[13] = FI sequence 10 mg Fasted‐Fed (n = 7)
[14] = FI sequence 10 mg Fed‐Fasted (n = 7)
[15] = both, 10 mg, GeoMean, SAD 10 mg

SMILES: Fc1ccccc1Cc1nc(-c2nc(C(F)(F)F)n[nH]2)cn2ccnc12 [zagociguat, 8‐(2‐fluorobenzyl)‐6‐(3‐(trifluoromethyl)‐1H‐1,2,4‐triazol‐5‐yl)imidazo[1,2‐a]pyrazine]
- CSF/free plasma ratio ([1]; 1 h after oral 1 mg/kg): 0.45
- CSF/free plasma ratio ([1]; 2 h after oral 1 mg/kg): 0.32
- CSF/free plasma ratio ([1]; 4 h after oral 1 mg/kg): 0.3
- CSF/free plasma ratio ([1]; 8 h after oral 1 mg/kg): 0.28
- Geometric mean CSF/free plasma ratio ([2]; intravenous administration): 0.57
- Geometric mean CSF/free plasma ratio ([2]; oral administration): 0.48
- Food effect ([3]; FI 10 mg, high-fat meal vs fasted): no food effects were observed
- C max LSM ratio fed vs. fasted ([3]; FI 10 mg, 95% CI: 0.94, 1.03): 0.99
- Plasma concentration in predose samples of second treatment period ([3]; FI, 21-day washout, limit of quantification 1.00 ng/mL): below the limit of quantification
- Mean SBP, LSMs difference from placebo ([4]; SAD 3 mg, 95% CI: −9.8, −0.1, p = 0.047): −4.9 mmHg
- Mean SBP, LSMs difference from placebo ([4]; SAD 50 mg, 95% CI: −10.0, −0.5, p = 0.032): −5.2 mmHg
- DBP change ([4]; SAD all dose groups): no decreases
- SBP change ([4]; SAD other dose groups (1, 10, 20, 30 mg)): No decreases
- pEEG and CNS tests, differences between placebo and zagociguat groups [5]: No dose‐dependent or consistent statistically significant differences
- Mean DBP, LSMs difference from placebo ([6]; MAD 2 mg q.d., over 14 days, 95% CI: −10.9, −1.3, p = 0.015): −6.1 mmHg
- Mean SBP, LSMs difference from placebo ([6]; MAD 2 mg q.d., over 14 days, 95% CI: −11.6, −0.6, p = 0.032): −6.1 mmHg
- DBP, maximum difference from placebo ([6]; MAD 5 mg q.d., day 14, 95% CI: −13.0, −2.0, p = 0.009): −7.5 mmHg
- Mean DBP, LSMs difference from placebo ([6]; MAD 5 mg q.d., over 14 days, 95% CI: −11.0, −1.4, p = 0.014): −6.2 mmHg
- SBP or DBP change ([6]; MAD 10 and 15 mg groups): No decreases
- Reduction in mean diastolic blood pressure ([6]; maximum over dose groups): up to 7.5 mmHg
- Reduction in mean systolic blood pressure ([6]; maximum over dose groups): up to 6.1 mmHg
- cGMP concentrations in CSF [7]: increases in cGMP concentrations
- Orthostatic hypotension events ([8]; FI phase): No orthostatic hypotension events
- Subjects with dizziness TEAEs ([8]; FI phase, 10 mg, fed and fasted): Three
- Subjects discontinued from study drug due to ≥1 TEAE [8, 13]: 0 n
- Subjects with ≥1 SAE [8, 13]: 0 n
- Subjects with ≥1 study drug related TEAE [8, 13]: 2 n
- TEAEs [8, 13]: 7 n
- Subjects discontinued from study drug due to ≥1 TEAE [8, 14]: 0 n
- Subjects with ≥1 SAE [8, 14]: 0 n
- Subjects with ≥1 study drug related TEAE [8, 14]: 1 n
- TEAEs [8, 14]: 7 n
- half-life ([9]; human, plasma, oral): 52.8 to 67.1 h
- Exposure vs dose ([9]; single and multiple escalating doses): increased in a dose‐proportional manner
- pEEG and CNS tests, differences between placebo and zagociguat groups [10]: No dose‐dependent or consistent statistically significant differences
- Dose level from which detectable in urine ([11]; SAD): 10 mg
- AUC(0-t) ([11]; both, 3 mg, GeoMean, SAD 3 mg): 11.4 µg·h/mL
- AUC(0-t) ([11]; both, 3 mg, Median, SAD 3 mg): 11.2 µg·h/mL
- Tmax ([11]; both, 3 mg, T max, Median, SAD 3 mg): 2.1 h
- AUC(0-inf) [11, 15]: 92.3 µg·h/mL
- AUC(0-inf) ([11]; both, 10 mg, Median, SAD 10 mg): 95 µg·h/mL
- AUC(0-t) [11, 15]: 57.6 µg·h/mL
- AUC(0-t) ([11]; both, 10 mg, Median, SAD 10 mg): 57.9 µg·h/mL
- Cmax [11, 15]: 1190 ng/mL
- Cmax ([11]; both, 10 mg, Median, SAD 10 mg): 1290 ng/mL
- Tmax ([11]; both, 10 mg, T max, Median, SAD 10 mg): 3.5 h
- half-life ([11]; both, 10 mg, t 1/2, GeoMean, SAD 10 mg): 63.4 h
- half-life ([11]; both, 10 mg, t 1/2, Median, SAD 10 mg): 64.8 h
- Cmax ([11]; both, 20 mg, GeoMean, SAD 20 mg): 2190 ng/mL
- AUC(0-t) ([11]; 0.3 mg, GeoMean, SAD 0.3 mg): 1.06 µg·h/mL
- AUC(0-t) ([11]; 0.3 mg, Median, SAD 0.3 mg): 1.09 µg·h/mL
- Cmax ([11]; 0.3 mg, GeoMean, SAD 0.3 mg): 40 ng/mL
- Cmax ([11]; 0.3 mg, Median, SAD 0.3 mg): 40.5 ng/mL
- Tmax ([11]; 0.3 mg, T max, Median, SAD 0.3 mg): 0.8 h
- AUC(0-t) ([11]; 1 mg, GeoMean, SAD 1 mg): 4.34 µg·h/mL
- AUC(0-t) ([11]; 1 mg, Median, SAD 1 mg): 4.46 µg·h/mL
- Cmax ([11]; 1 mg, GeoMean, SAD 1 mg): 142 ng/mL
- Cmax ([11]; 1 mg, Median, SAD 1 mg): 150 ng/mL
- Tmax ([11]; 1 mg, T max, Median, SAD 1 mg): 1 h
- Cmax ([11]; 3 mg, GeoMean, SAD 3 mg): 373 ng/mL
- Cmax ([11]; 3 mg, Median, SAD 3 mg): 372 ng/mL
- AUC(0-inf) ([11]; 20 mg, GeoMean, SAD 20 mg): 194 µg·h/mL
- AUC(0-inf) ([11]; 20 mg, Median, SAD 20 mg): 180 µg·h/mL
- AUC(0-t) ([11]; 20 mg, GeoMean, SAD 20 mg): 167 µg·h/mL
- AUC(0-t) ([11]; 20 mg, Median, SAD 20 mg): 158 µg·h/mL
- Cmax ([11]; 20 mg, Median, SAD 20 mg): 2260 ng/mL
- Tmax ([11]; 20 mg, T max, Median, SAD 20 mg): 4 h
- half-life ([11]; 20 mg, t 1/2, GeoMean, SAD 20 mg): 67.1 h
- half-life ([11]; 20 mg, t 1/2, Median, SAD 20 mg): 68 h
- AUC(0-inf) ([11]; 30 mg, GeoMean, SAD 30 mg): 272 µg·h/mL
- AUC(0-inf) ([11]; 30 mg, Median, SAD 30 mg): 288 µg·h/mL
- AUC(0-t) ([11]; 30 mg, GeoMean, SAD 30 mg): 251 µg·h/mL
- AUC(0-t) ([11]; 30 mg, Median, SAD 30 mg): 273 µg·h/mL
- Cmax ([11]; 30 mg, GeoMean, SAD 30 mg): 3370 ng/mL
- Cmax ([11]; 30 mg, Median, SAD 30 mg): 3650 ng/mL
- Tmax ([11]; 30 mg, T max, Median, SAD 30 mg): 4.5 h
- half-life ([11]; 30 mg, t 1/2, GeoMean, SAD 30 mg): 65.7 h
- half-life ([11]; 30 mg, t 1/2, Median, SAD 30 mg): 62.2 h
- AUC(0-inf) ([11]; 50 mg, GeoMean, SAD 50 mg): 478 µg·h/mL
- AUC(0-inf) ([11]; 50 mg, Median, SAD 50 mg): 471 µg·h/mL
- AUC(0-t) ([11]; 50 mg, GeoMean, SAD 50 mg): 425 µg·h/mL
- AUC(0-t) ([11]; 50 mg, Median, SAD 50 mg): 427 µg·h/mL
- Cmax ([11]; 50 mg, GeoMean, SAD 50 mg): 5730 ng/mL
- Cmax ([11]; 50 mg, Median, SAD 50 mg): 5820 ng/mL
- Tmax ([11]; 50 mg, T max, Median, SAD 50 mg): 5 h
- half-life ([11]; 50 mg, t 1/2, GeoMean, SAD 50 mg): 57 h
- half-life ([11]; 50 mg, t 1/2, Median, SAD 50 mg): 57.3 h
- half-life ([11]; Mean t 1/2, range, single administrations of 10–50 mg): 57 to 68 h
- Tmax ([11]; Median T max, range, SAD doses of 0.3–3 mg): 0.5 to 2.1 h
- Tmax ([11]; Median T max, range, SAD doses of 10–50 mg): 3.5 to 5 h
- Estimated time to steady-state ([11]; preliminary PK data from the SAD phase): 11 days
- qEEG gamma band power [12]: increased gamma band power
